What was measured:
Mus musculus [1] = test: BDF1 male mice were administered with 150 mg/kg po and percent change in iron levels was determined in Urine; assay type: functional
In short: (§1)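 Male BDF1 mice made iron-overloaded by transfusion of washed, heat-treated (50 °C, 30 min) canine red cells. Dosing began 2 days after the last transfusion, once daily for 7 days, in distilled water or 2% Polysorbate 80 suspension. Daily group urine was collected. Pooled feces were digested in 1 N HCl (90 °C, 30 min). Liver and spleen were homogenized in saline. Iron was measured by atomic absorption and expressed as % change vs transfused controls.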

Mus musculus [2] = test: BDF1 male mice were administered with 100 mg/kg po and percent change in iron levels was determined in Feces; assay type: functional; in short: as §1
Mus musculus [3] = test: BDF1 male mice were administered with 100 mg/kg po and percent change in iron levels was determined in Urine; assay type: functional; in short: as §1
Rattus norvegicus [4] = test: Percent change in iron levels was determined in feces using iron overload rat model where the route of administration is Peroral; assay type: functional
Mus musculus [5] = test: BDF1 male mice were administered with 100 mg/kg po and percent change in iron levels was determined in Spleen; assay type: functional; in short: as §1
Mus musculus [6] = test: BDF1 male mice were administered with 100 mg/kg ip and percent change in iron levels was determined in Spleen; assay type: functional; conditions: route intraperitoneal; in short: as §1
Mus musculus [7] = test: BDF1 male mice were administered with the compound and number of survivors was determined at a dose 150 mg/kg peroral out of 10 tested; assay type: functional; conditions: route oral
In short: (§2)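 Male BDF1 mice were iron-loaded by transfusion of canine red cells. The cells were heparinised, washed twice in isotonic saline and heated at 50 °C for 30 min. Dosing started two days after the last transfusion, once daily for 7 consecutive days. Compounds were given in distilled water or as a fine aqueous suspension with Polysorbate 80 (2% final). Toxic signs were recorded daily and survivors counted per group.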

Rattus norvegicus [8] = test: Percent change in iron levels was determined in urine using iron overload rat model where the route of administration is Peroral; assay type: functional
Rattus norvegicus [9] = test: Percent change in iron levels was determined in urine using iron overload rat model where the route of administration is Intraperitoneal; assay type: functional
Mus musculus [10] = test: BDF1 male mice were administered with 150 mg/kg po and percent change in iron levels was determined in Feces; assay type: functional; in short: as §1
Mus musculus [11] = test: BDF1 male mice were administered with 150 mg/kg po and percent change in iron levels was determined in Spleen; assay type: functional; in short: as §1
Mus musculus [12] = test: BDF1 male mice were administered with the compound and number of survivors was determined at a dose 100 mg/kg peroral out of 10 tested; assay type: functional; conditions: route oral; in short: as §2
Mus musculus [13] = test: BDF1 male mice were administered with 100 mg/kg ip and percent change in iron levels was determined in Liver; assay type: functional; conditions: route intraperitoneal; in short: as §1
Mus musculus [14] = test: BDF1 male mice were administered with 100 mg/kg ip and percent change in iron levels was determined in Urine; assay type: functional; conditions: route intraperitoneal; in short: as §1
Mus musculus [15] = test: BDF1 male mice were administered with 100 mg/kg po and percent change in iron levels was determined in Liver; assay type: functional; in short: as §1
Mus musculus [16] = test: BDF1 male mice were administered with 150 mg/kg po and percent change in iron levels was determined in Liver; assay type: functional; in short: as §1
Rattus norvegicus [17] = test: Percent change in iron levels was determined in feces using iron overload rat model where the route of administration is Intraperitoneal; assay type: functional
Mus musculus [18] = test: BDF1 male mice were administered with the compound and number of survivors was determined at a dose 100 mg/kg intraperitoneal out of 10 tested; assay type: functional; in short: as §2
Mus musculus [19] = test: BDF1 male mice were administered with 100 mg/kg ip and percent change in iron levels was determined in Feces; assay type: functional; conditions: route intraperitoneal; in short: as §1
[20] = First order rate constant was determined titrimetrically at pH 7.5 in the presence of Zn(II)
[21] = Half life was determined titrimetrically at pH 7.5 in the presence of Co(II)Half life was determined (measured in water)
[22] = Half life was determined titrimetrically at pH 10.5 in the absence of metal ironHalf life was determined Spectrophotometrically; assay type: ADME
Mus musculus [23] = test: BDF1 male mice were administered with 100 mg/kg orally and percent change in iron levels was determined in Feces; assay type: functional; conditions: route oral; in short: as §1
Mus musculus [24] = test: BDF1 male mice were administered with 50 mg/kg orally and percent change in iron levels was determined in Urine; assay type: functional; conditions: route oral
In short: (§3)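 Hypertransfused male BDF1 mice (canine red cells, washed and heated at 50 °C for 30 min) were dosed orally for 7 days with compound in distilled water or a fine suspension with Polysorbate 80 (2% final). Daily group urine and pooled feces (1 N HCl digest, 90 °C, 30 min, triplicate) were collected, and liver and spleen were homogenized. Iron was measured by atomic absorption and reported as % change vs transfused control.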

Mus musculus [25] = test: BDF1 male mice were administered with 200 mg/kg orally and percent change in iron levels was determined in Feces; assay type: functional; conditions: route oral; in short: as §1
[26] = First order rate constant was determined titrimetrically at pH 7.5 in the presence of Cu(II)
Mus musculus [27] = test: BDF1 male mice were administered with the compound orally and number of survivors was determined out of 10 tested at a dose 100 mg/kg peroral; assay type: functional; conditions: route oral; in short: as §2
[28] = First order rate constant was determined titrimetrically at pH 7.5 in the presence of Co(II)
Mus musculus [29] = test: BDF1 male mice were administered with 100 mg/kg orally and percent change in iron levels was determined in Urine; assay type: functional; conditions: route oral; in short: as §1
Mus musculus [30] = test: BDF1 male mice were administered with 25 mg/kg orally and percent change in iron levels was determined in Feces; assay type: functional; conditions: route oral; in short: as §3
Mus musculus [31] = test: BDF1 male mice were administered with 200 mg/kg orally and percent change in iron levels was determined in Spleen; assay type: functional; conditions: route oral; in short: as §1
Mus musculus [32] = test: BDF1 male mice were administered with 50 mg/kg orally and percent change in iron levels was determined in Spleen; assay type: functional; conditions: route oral; in short: as §3
[33] = Half life was determined titrimetrically at pH 10.5 in the presence of Fe(III)Half life was determined (measured in water); assay type: ADME; conditions: pH 7.5, in the assay text read “pH 7.5” for “pH 10.5”
In short: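 Metal and chelator were each 5 × 10⁻⁴ M. Constant pH was held with 0.05 M NaOH. Hydrolysis rate came from base consumption, with first-order kinetics.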

Mus musculus [34] = test: BDF1 male mice were administered with 25 mg/kg orally and percent change in iron levels was determined in Liver; assay type: functional; conditions: route oral; in short: as §3
Mus musculus [35] = test: BDF1 male mice were administered with 200 mg/kg orally and percent change in iron levels was determined in Liver; assay type: functional; conditions: route oral; in short: as §1
Mus musculus [36] = test: BDF1 male mice were administered with the compound orally and number of survivors was determined out of 10 tested at a dose 200 mg/kg peroral; assay type: functional; conditions: route oral; in short: as §2
Mus musculus [37] = test: BDF1 male mice were administered with 200 mg/kg orally and percent change in iron levels was determined in Urine; assay type: functional; conditions: route oral; in short: as §1
[38] = Half life was determined titrimetrically at pH 7.5 in the presence of Fe(III)Half life was determined
Mus musculus [39] = test: BDF1 male mice were administered with 100 mg/kg orally and percent change in iron levels was determined in Spleen; assay type: functional; conditions: route oral; in short: as §1
Mus musculus [40] = test: BDF1 male mice were administered with 50 mg/kg orally and percent change in iron levels was determined in Liver; assay type: functional; conditions: route oral; in short: as §3
Mus musculus [41] = test: BDF1 male mice were administered with 50 mg/kg orally and percent change in iron levels was determined in Feces; assay type: functional; conditions: route oral; in short: as §3
Mus musculus [42] = test: BDF1 male mice were administered with the compound orally and number of survivors was determined out of 10 tested at a dose 50 mg/kg peroral; assay type: functional; conditions: route oral; in short: as §2
[43] = Compound was evaluated for lethal dose after intraperitoneal administration using iron overload rat model; assay type: toxicity, organism-based; conditions: in vivo, ip
[44] = Half life was determined titrimetrically at pH 7.5 in the presence of Cu(II) Half life was determined
[45] = Half life was determined titrimetrically at pH 7.5 in the presence of Zn(II)Half life was determined (measured in water)
Mus musculus [46] = test: BDF1 male mice were administered with the compound orally and number of survivors at a dose 25 mg/kg peroral was determined out of 10 tested; assay type: functional; conditions: route oral; in short: as §2
Mus musculus [47] = test: BDF1 male mice were administered with 100 mg/kg orally and percent change in iron levels was determined in Liver; assay type: functional; conditions: route oral; in short: as §1
Mus musculus [48] = test: BDF1 male mice were administered with 25 mg/kg orally and percent change in iron levels was determined in Spleen; assay type: functional; conditions: route oral; in short: as §3
Mus musculus [49] = test: BDF1 male mice were administered with 25 mg/kg orally and percent change in iron levels was determined in Urine; assay type: functional; conditions: route oral; in short: as §3
[50] = First order rate constant was determined titrimetrically at pH 10.5 in the absence of metal iron; assay type: ADME

CCCCCOC(=O)CN(CCN(CC(=O)OCCCCC)Cc1ccccc1O)Cc1ccccc1O
Iron change (Mus musculus [1]): 132% | Iron change (Mus musculus [2]): -3% | Iron change (Mus musculus [3]): 43% | Iron change (Rattus norvegicus [4]): 268% | Iron change (Mus musculus [5]): 12% | Iron change (Mus musculus [6]): -2% | No. of survivors (Mus musculus [7]): 8 | Iron change (Rattus norvegicus [8]): 390% | Iron change (Rattus norvegicus [9]): 215% | Iron change (Mus musculus [10]): -69% | Iron change (Mus musculus [11]): -11% | No. of survivors (Mus musculus [12]): 10 | Iron change (Mus musculus [13]): -33% | Iron change (Mus musculus [14]): 117% | Iron change (Mus musculus [15]): -12% | Iron change (Mus musculus [16]): -60% | Iron change (Rattus norvegicus [17]): 114% | No. of survivors (Mus musculus [18]): 10 | Iron change (Mus musculus [19]): 24%

COC(=O)CN(CCN(CC(=O)OC)Cc1ccccc1O)Cc1ccccc1O
10E2 k1 [20]: 3.66 min⁻¹ | half-life [21]: 2.72 h | half-life [22]: 3.57 h | Iron change (Mus musculus [23]): -2% | Iron change (Mus musculus [24]): 49% | Iron change (Mus musculus [25]): -71% | 10E2 k1 [26]: 0.513 min⁻¹ | Iron change (Rattus norvegicus [4]): 369% | No. of survivors (Mus musculus [27]): 10 | 10E2 k1 [28]: 0.436 min⁻¹ | Iron change (Mus musculus [29]): 34% | Iron change (Mus musculus [30]): -10% | Iron change (Mus musculus [31]): -29% | Iron change (Mus musculus [32]): -12% | half-life [33]: 5.4 min | Iron change (Mus musculus [34]): -20% | Iron change (Mus musculus [35]): -53% | Iron change (Rattus norvegicus [8]): 588% | Iron change (Rattus norvegicus [9]): 694% | No. of survivors (Mus musculus [36]): 10 | Iron change (Mus musculus [37]): 127% | half-life [38]: 0.328 h | Iron change (Mus musculus [39]): -12% | Iron change (Mus musculus [40]): -27% | Iron change (Mus musculus [41]): 8% | No. of survivors (Mus musculus [42]): 10 | LD50 [43]: ≥ 800 mg/kg | half-life [44]: 2.25 h | half-life [45]: 0.318 h | No. of survivors (Mus musculus [46]): 10 | Iron change (Rattus norvegicus [17]): 390% | Iron change (Mus musculus [47]): -42% | Iron change (Mus musculus [48]): -7% | Iron change (Mus musculus [49]): 30% | 10E2 k1 [50]: 0.325 min⁻¹
